# Experimental data as given in ChEMBL document CHEMBL1157749, “Novel N2-substituted pyrazolo[3,4-d]pyrimidine adenosine A3 receptor antagonists: inhibition of A3-mediated human glioblastoma cell proliferation” (J Med Chem, 2010).
# Activity calls are given as the source filed them. The calls are words filed in the database; no cut-off is given here.
# How the values were obtained:
# Adenosine receptor A2b = biological target: T1, Adenosine receptor A2b (Homo sapiens, UniProt P29275); test: Antagonist activity human recombinant adenosine A2B receptor expressed in CHO cells assessed as inhibition of NECA-mediated [3H]cAMP accumulation treated 15 mins before NECA challenge measured after 30 mins by liquid scintillation spectrometry; type: functional, cell-based
# T1 sequence (P29275 whole entry): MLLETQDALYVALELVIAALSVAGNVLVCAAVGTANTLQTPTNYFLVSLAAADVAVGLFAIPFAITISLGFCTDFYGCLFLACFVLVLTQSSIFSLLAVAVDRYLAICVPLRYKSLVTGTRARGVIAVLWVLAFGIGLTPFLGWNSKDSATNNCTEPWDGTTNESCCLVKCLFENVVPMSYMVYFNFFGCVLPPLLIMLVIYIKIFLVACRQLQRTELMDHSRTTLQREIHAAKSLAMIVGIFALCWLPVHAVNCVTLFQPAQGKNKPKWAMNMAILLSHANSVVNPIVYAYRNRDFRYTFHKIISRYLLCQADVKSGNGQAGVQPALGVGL
# How it was run: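 CHO cells stably expressing hA2B are pre-incubated 15 min at 37 °C in DMEM with ADA 1 U/mL and Ro 20-1724 20 μM. […] Cells are lysed in 0.4 N HCl. cAMP is measured by [3H]cAMP competition with bovine adrenal binding protein (150 min, 0 °C), with filtration and scintillation counting. Mean ± SEM, four experiments in triplicate.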
# Adenosine receptor A2a = Adenosine receptor A2a (Homo sapiens, UniProt P29274); test: biochemical; type: cell-based, CHO
# Adenosine receptor A3 [1] = biological target: T2, Adenosine receptor A3 (Homo sapiens, UniProt P0DMS8); test: Antagonist activity human recombinant adenosine A3 receptor expressed in CHO cells assessed as blockade of NECA-mediated inhibition of forskolin-stimulated [3H]cAMP production treated 15 mins before NECA challenge measured after 30 mins by liquid scintillation spectrometry; type: functional, cell-based
# T2 sequence (P0DMS8 whole entry): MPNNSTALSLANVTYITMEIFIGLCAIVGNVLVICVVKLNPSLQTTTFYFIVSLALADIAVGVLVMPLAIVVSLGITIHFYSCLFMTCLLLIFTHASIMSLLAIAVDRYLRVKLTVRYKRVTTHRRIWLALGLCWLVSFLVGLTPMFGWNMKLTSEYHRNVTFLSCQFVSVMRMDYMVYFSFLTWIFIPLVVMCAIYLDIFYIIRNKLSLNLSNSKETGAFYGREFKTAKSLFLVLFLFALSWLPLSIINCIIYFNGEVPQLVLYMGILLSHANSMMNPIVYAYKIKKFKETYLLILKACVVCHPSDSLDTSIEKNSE
# How it was run: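 hA3-expressing CHO cells are pre-incubated 15 min at 37 °C with ADA 1 U/mL and Ro 20-1724 20 μM. […] HCl lysates are assayed for cAMP by [3H]cAMP/binding-protein competition with scintillation read-out. IC50 is reported as mean ± SEM of four experiments in triplicate.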
# [2] = biological target: T3, Adenosine deaminase (Bos taurus) (UniProt P56658); test: Inhibition of bovine spleen adenosine deaminase at 10 uM after 2 mins by spectrophotometry
# T3 sequence (whole entry): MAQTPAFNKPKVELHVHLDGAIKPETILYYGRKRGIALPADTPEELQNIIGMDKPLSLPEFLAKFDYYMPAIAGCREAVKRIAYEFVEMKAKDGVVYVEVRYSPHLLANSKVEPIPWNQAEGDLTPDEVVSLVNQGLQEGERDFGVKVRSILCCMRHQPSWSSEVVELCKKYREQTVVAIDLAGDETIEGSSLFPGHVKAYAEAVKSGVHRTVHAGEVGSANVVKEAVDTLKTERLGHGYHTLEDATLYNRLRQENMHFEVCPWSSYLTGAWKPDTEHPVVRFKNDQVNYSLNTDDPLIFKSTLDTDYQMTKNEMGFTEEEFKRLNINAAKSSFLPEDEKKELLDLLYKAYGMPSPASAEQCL
# How it was run: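 Bovine spleen ADA at 0.3 nM with 50 μM adenosine in 50 mM potassium phosphate, pH 7.2, at 30 °C. Inhibitor is tested at 10 μM with final DMSO ≤4%. Deamination is followed as the change in A262 over 2 min, against a substrate-free blank.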
# Adenosine receptor A3 [3] = biological target: T2, Adenosine receptor A3; test: biochemical; type: cell-based, CHO
# Adenosine receptor A1 [4] = biological target: T4, Adenosine receptor A1 (Homo sapiens, UniProt P30542); test: Displacement of [3H]DPCPX from human adenosine A1 receptor expressed in CHO cells; type: cell-based
# T4 sequence (P30542 whole entry): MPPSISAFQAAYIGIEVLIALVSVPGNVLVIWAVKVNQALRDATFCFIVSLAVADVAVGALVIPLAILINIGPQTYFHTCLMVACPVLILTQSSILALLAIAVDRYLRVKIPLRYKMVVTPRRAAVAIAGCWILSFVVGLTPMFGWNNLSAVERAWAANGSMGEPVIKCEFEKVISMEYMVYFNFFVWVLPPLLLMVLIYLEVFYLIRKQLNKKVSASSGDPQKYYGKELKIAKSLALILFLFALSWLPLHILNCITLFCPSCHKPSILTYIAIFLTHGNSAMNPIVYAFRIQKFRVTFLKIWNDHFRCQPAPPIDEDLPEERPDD
# U-87MG ATCC [5] = test: Antiproliferative activity against human U87MG cell proliferation at 0.1 to 10 nM after 48 hrs by trypan exclusion assay; type: functional, cell-based
# How it was run: (§1)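 U87MG cells in RPMI/10% FBS are arrested in G1 (0.5% FBS, 48 h). They are then treated 48 h with Cl-IB-MECA 100 nM or IB-MECA 12 nM, with or without antagonist at 0.1–10 nM or 0.01–5 nM. Live cells are counted by 0.4% trypan blue exclusion in a haemocytometer and expressed as % of control, mean ± SEM.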
# Adenosine receptor A3 [6] = biological target: T2, Adenosine receptor A3; test: Antagonist activity at adenosine A3 receptor in human U87MG cells assessed as inhibition of Cl-IB-MECA-mediated ERK1/2 phosphorylation after 30 mins by ELISA; type: functional, cell-based, U-87MG ATCC
# [7] = biological target: T5, Mitogen-activated protein kinase; ERK1/ERK2 (Homo sapiens) (UniProt P27361+P28482); test: Modulation of ERK1/2 phosphorylation in human U87MG cells at 0.25 to 10 nM after 30 mins by ELISA; type: cell-based; conditions: U-87MG ATCC
# [8] = Octanol-water partition coefficient, log P of the compound; type: physicochemical
# U-87 MG [9] = test: Inhibition of Cl-IB-MECA-mediated human U87MG cell proliferation after 48 hrs by trypan blue exclusion assay; type: functional, cell-based, U-87MG ATCC; how it was run: as §1
# U-87 MG [10] = test: Inhibition of IBMECA-mediated human U87MG cell proliferation after 48 hrs by trypan blue exclusion assay; type: functional, cell-based, U-87MG ATCC; how it was run: as §1
# [11] = biological target: T5, Mitogen-activated protein kinase; ERK1/ERK2 (Homo sapiens); test: Modulation of ERK1/2 phosphorylation in human U87MG cells at 0.05 to 1 nM after 30 mins by ELISA; type: cell-based; conditions: U-87MG ATCC
# U-87MG ATCC [12] = test: Antiproliferative activity against human U87MG cell proliferation at 0.01 to 5 nM after 48 hrs by trypan exclusion assay; type: functional, cell-based; how it was run: as §1
# [13] = biological target: T6, Adenosine receptor A3 (Homo sapiens) (UniProt P0DMS8); test: Induction of adenosine A3 receptor-mediated ERK1/2 phosphorylation in human U87MG cells at 100 nM by ELISA; type: cell-based; conditions: U-87MG ATCC, TDE = time-dependent effect
# T6 sequence (whole entry): T2 sequence (P0DMS8 whole entry)
# How it was run: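 Time course in U87MG cells given 100 nM Cl-IB-MECA for 5–120 min. Phospho-ERK1/2 is read by colorimetric cell-based ELISA after fixation, with crystal violet cell-number correction. Results are % of control cells, mean ± SEM, Student t test.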
# Adenosine receptor A1 [14] = biological target: T4, Adenosine receptor A1; test: Inhibition of human adenosine A1 receptor
# How it was run: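 Displacement binding using membranes (30 μg protein) from CHO cells stably expressing human A1 receptor. […] Six compound concentrations were tested, in DMSO ≤2% final. Nonspecific binding was defined with 50 μM RPIA. IC50 was converted to Ki by Cheng-Prusoff; at least three determinations.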
# Sequence of Adenosine receptor A2a (P29274 whole entry): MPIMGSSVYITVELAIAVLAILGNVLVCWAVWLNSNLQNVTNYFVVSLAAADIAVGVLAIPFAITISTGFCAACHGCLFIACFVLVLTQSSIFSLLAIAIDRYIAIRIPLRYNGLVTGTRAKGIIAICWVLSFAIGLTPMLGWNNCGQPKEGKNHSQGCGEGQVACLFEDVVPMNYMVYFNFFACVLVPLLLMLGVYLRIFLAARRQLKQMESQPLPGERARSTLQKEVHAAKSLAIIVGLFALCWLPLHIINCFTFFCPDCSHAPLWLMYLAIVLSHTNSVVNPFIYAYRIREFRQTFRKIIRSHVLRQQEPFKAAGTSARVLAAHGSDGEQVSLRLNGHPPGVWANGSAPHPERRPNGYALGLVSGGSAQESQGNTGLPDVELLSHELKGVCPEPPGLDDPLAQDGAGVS
# T5 sequence (P27361 whole entry, looked up): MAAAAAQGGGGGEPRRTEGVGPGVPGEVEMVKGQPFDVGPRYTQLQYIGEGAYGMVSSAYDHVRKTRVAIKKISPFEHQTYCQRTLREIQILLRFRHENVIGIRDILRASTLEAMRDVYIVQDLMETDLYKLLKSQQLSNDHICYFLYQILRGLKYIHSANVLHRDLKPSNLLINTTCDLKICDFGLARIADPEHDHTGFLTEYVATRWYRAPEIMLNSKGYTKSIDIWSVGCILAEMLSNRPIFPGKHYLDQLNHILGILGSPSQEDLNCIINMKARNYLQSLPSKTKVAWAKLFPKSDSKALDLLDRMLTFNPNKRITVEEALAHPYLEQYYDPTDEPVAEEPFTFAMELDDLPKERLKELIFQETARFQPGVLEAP
# T5 sequence (P28482 whole entry, looked up): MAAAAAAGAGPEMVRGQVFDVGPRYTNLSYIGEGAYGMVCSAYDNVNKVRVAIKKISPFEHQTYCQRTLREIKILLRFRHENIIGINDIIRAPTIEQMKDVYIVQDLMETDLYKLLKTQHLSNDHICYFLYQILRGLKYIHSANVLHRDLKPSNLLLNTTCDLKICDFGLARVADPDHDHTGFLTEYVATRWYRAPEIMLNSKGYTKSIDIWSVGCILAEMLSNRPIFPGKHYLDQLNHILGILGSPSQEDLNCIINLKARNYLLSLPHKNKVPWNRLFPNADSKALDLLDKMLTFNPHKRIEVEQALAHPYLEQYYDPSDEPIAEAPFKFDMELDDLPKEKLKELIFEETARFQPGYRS
Compound,Ki (Adenosine receptor A2a),inhibition [2],Ki (Adenosine receptor A3 [3]),Ki (Adenosine receptor A1 [4]),also measured
COc1ccc(NC(=O)Nc2nc(-c3ccccc3)nc3nn(Cc4ccccc4)cc23)cc1,> 10000 nM,inactive,2.9 nM,> 10000 nM,IC50 (Adenosine receptor A2b): 1470 nM; IC50 (Adenosine receptor A3 [1]): 8.2 nM
COc1ccc(NC(=O)Nc2nc(-c3ccccc3)nc3nn(CCc4ccccc4)cc23)cc1,> 10000 nM,–,> 1000 nM,> 10000 nM,–
Cn1cc2c(NC(=O)Nc3ccccc3)nc(-c3ccccc3)nc2n1,> 10000 nM,inactive,20.9 nM,> 10000 nM,–
COc1ccc(NC(=O)Nc2nc(-c3ccccc3)nc3nn(C)cc23)cc1,> 10000 nM,inactive,358 nM,> 10000 nM,–
O=C(Nc1nc(-c2ccccc2)nc2nn(Cc3ccccc3)cc12)c1cccc(Cl)c1,> 10000 nM,inactive,3.7 nM,> 10000 nM,IC50 (Adenosine receptor A2b): 1330 nM; IC50 (Adenosine receptor A3 [1]): 7.6 nM
O=C(Nc1ncnc2nn(Cc3ccccc3)cc12)c1cccc(Cl)c1,4900 nM,–,> 1000 nM,> 10000 nM,–
Nc1nc(-c2ccccc2)nc2nn(CCc3ccccc3)cc12,1000 nM,inactive,503 nM,2500 nM,–
O=C(Nc1ncnc2nn(Cc3ccccc3)cc12)c1ccccc1,> 10000 nM,–,> 1000 nM,> 10000 nM,–
O=C(Nc1cccc(Cl)c1)Nc1nc(-c2ccccc2)nc2nn(CCc3ccccc3)cc12,> 10000 nM,–,> 1000 nM,> 10000 nM,–
Cc1cn2c(NC(=O)c3ccccc3)nc(-c3ccccc3)nc2n1,–,–,–,–,Ki (Adenosine receptor A1 [14]): 350 nM
O=C(Nc1cccc(Cl)c1)Nc1nc(-c2ccccc2)nc2nn(Cc3ccccc3)cc12,> 10000 nM,–,121 nM,> 10000 nM,–
COc1ccc(C(=O)Nc2nc(-c3ccccc3)nc3nn(CCc4ccccc4)cc23)cc1,1140 nM,–,45.2 nM,2400 nM,–
COc1ccc(C(=O)Nc2ncnc3nn(Cc4ccccc4)cc23)cc1,> 10000 nM,–,> 1000 nM,> 10000 nM,–
COc1ccc(C(=O)Nc2nc(-c3ccccc3)nc3nn(Cc4ccccc4)cc23)cc1,> 10000 nM,–,22.1 nM,> 10000 nM,–

# Continued, in another order:
Ki (Adenosine receptor A2a),inhibition [2],Ki (Adenosine receptor A3 [3]),Ki (Adenosine receptor A1 [4]),Compound,also measured
728 nM,inactive,0.6 nM,334 nM,Cn1cc2c(NC(=O)c3ccccc3)nc(-c3ccccc3)nc2n1,IC50 (Adenosine receptor A2b): 49.8 nM; Activity (U-87MG ATCC [5]): inactive; IC50 (Adenosine receptor A3 [6]): 0.74 nM; IC50 (Adenosine receptor A3 [1]): 1.9 nM; Activity [7]: inactive; logP [8]: 3.8; IC50 (U-87 MG [9]): 0.17 nM; IC50 (U-87 MG [10]): 0.41 nM
314 nM,–,22.3 nM,1050 nM,O=C(Nc1nc(-c2ccccc2)nc2nn(CCc3ccccc3)cc12)c1cccc(Cl)c1,–
3180 nM,inactive,0.18 nM,1040 nM,COc1ccc(C(=O)Nc2nc(-c3ccccc3)nc3nn(C)cc23)cc1,Activity [11]: inactive; IC50 (Adenosine receptor A2b): 53.9 nM; IC50 (Adenosine receptor A3 [6]): 0.061 nM; IC50 (Adenosine receptor A3 [1]): 2.4 nM; logP [8]: 4; Activity (U-87MG ATCC [12]): inactive; IC50 (U-87 MG [9]): 0.091 nM; IC50 (U-87 MG [10]): 0.057 nM
–,–,–,120 nM,CNC(=O)OC[C@H]1O[C@@H](n2cnc3c(NCc4cccc(I)c4)nc(Cl)nc32)[C@H](O)[C@@H]1O,Activity [13]: tde
227 nM,–,43.7 nM,27 nM,O=C(Nc1nc(-c2ccccc2)nc2nn(CCc3ccccc3)cc12)c1ccccc1,–
181 nM,inactive,3 nM,53 nM,O=C(Nc1nc(-c2ccccc2)nc2nn(Cc3ccccc3)cc12)c1ccccc1,IC50 (Adenosine receptor A2b): 272 nM; IC50 (Adenosine receptor A3 [1]): 53 nM
> 10000 nM,inactive,922 nM,585 nM,Cn1cc2c(N)nc(-c3ccccc3)nc2n1,–
886 nM,inactive,5.9 nM,1080 nM,Cn1cc2c(NC(=O)c3cccc(Cl)c3)nc(-c3ccccc3)nc2n1,–
> 10000 nM,inactive,29.1 nM,922 nM,Cn1cc2c(NC(=O)Nc3cccc(Cl)c3)nc(-c3ccccc3)nc2n1,–
> 10000 nM,inactive,2.9 nM,290 nM,O=C(Nc1ccccc1)Nc1nc(-c2ccccc2)nc2nn(Cc3ccccc3)cc12,IC50 (Adenosine receptor A2b): 1320 nM; IC50 (Adenosine receptor A3 [1]): 5.7 nM
96 nM,–,36.3 nM,1700 nM,O=C(Nc1ccccc1)Nc1nc(-c2ccccc2)nc2nn(CCc3ccccc3)cc12,–
121 nM,inactive,93 nM,312 nM,Nc1nc(-c2ccccc2)nc2nn(Cc3ccccc3)cc12,–
